# Legend:
# Format in all cases: functional
# [1] = tested on: Rattus norvegicus; assay: Anesthetic effect in iv dosed Sprague-Dawley rat assessed as time required to walk
# In short: (§1)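 Adult female Sprague-Dawley rats (~350–450 g), restrained, tail marginal vein cannulated; drug at 10 mg/ml given by continuous iv infusion, initially 20 mg/kg/min until pedal withdrawal reflex score PWR = 1, then 6.7 mg/kg/min titrated up-and-down to keep dorsal recumbency and PWR = 1 to 10 min before cessation. Three rats per study, each its own ketamine control; randomised order, ≥1 h recovery between experiments.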
# [2] = tested on: Rattus norvegicus; assay: Anesthetic effect in iv dosed Sprague-Dawley rat assessed as duration of recovery of righting reflex; in short: as §1
# [3] = tested on: Rattus norvegicus; assay: Analgesic effect in iv dosed Sprague-Dawley rat assessed as dose required to cause pedal withdrawal reflex; in short: as §1
# [4] = tested on: Rattus norvegicus; assay: Analgesic effect in iv dosed Sprague-Dawley rat assessed as time required to cause pedal withdrawal reflex; in short: as §1
# [5] = tested on: Rattus norvegicus; assay: Anesthetic effect in iv dosed Sprague-Dawley rat assessed as dose required to cause loss of righting reflex; in short: as §1
# [6] = tested on: Rattus norvegicus; assay: Anesthetic effect in iv dosed Sprague-Dawley rat assessed as duration of loss of righting reflex; in short: as §1
Compound,Time [1] [s],Time [2] [s],Activity [3] [mg/kg],Time [4] [s],Activity [5] [mg/kg],Time [6] [s]
CN(C)[C@]1(c2ccccc2Cl)CCCCC1=O.Cl,1215,880,35,103,32,94
Cl.O=C1CCCC[C@]1(NCCCO)c1ccccc1Cl,588,341,34,102,21,59
CC(=O)OCCCN[C@]1(c2ccccc2Cl)CCCCC1=O.Cl,,,34,,26,81
CCOC(=O)CCN[C@]1(c2ccccc2Cl)CCCCC1=O.Cl,80,62,62,185,59,171
CC(C)OC(=O)CCN[C@]1(c2ccccc2Cl)CCCCC1=O.Cl,,15,84,,74,
CC(C)OC(=O)CCN[C@@]1(c2ccccc2Cl)CCCCC1=O.Cl,900,0,82,190,71,170
CCCOC(=O)CCNC1(c2ccccc2Cl)CCCCC1=O.Cl (racemic),0,0,136,420,131,404
CCOC(=O)CCCNC1(c2ccccc2Cl)CCCCC1=O.Cl (racemic),170,95,44,,24,70
CC(C)OC(=O)CCCNC1(c2ccccc2Cl)CCCCC1=O.Cl (racemic),110,37,66,,42,
CCCOC(=O)CCCNC1(c2ccccc2Cl)CCCCC1=O.Cl (racemic),65,10,209,558,137,329
CCOC(=O)CCCCNC1(c2ccccc2Cl)CCCCC1=O.Cl (racemic),112,,57,,34,97
CC(C)OC(=O)CCCCNC1(c2ccccc2Cl)CCCCC1=O.Cl (racemic),320,180,38,,38,
CCCOC(=O)CCCCNC1(c2ccccc2Cl)CCCCC1=O.Cl (racemic),90,45,83,277,82,271
CN(C)C1(c2ccccc2Cl)CCCCC1=O.Cl (racemic),1740,1500,43,130,43,125
CCOC(=O)CCN(C)C1(c2ccccc2Cl)CCCCC1=O (racemic),0,0,99,290,95,280
CCOC(=O)CCCN(C)C1(c2ccccc2Cl)CCCCC1=O.Cl (racemic),0,0,,600,,600
COC(=O)CCCCN(C)C1(c2ccccc2Cl)CCCCC1=O (racemic),,0,,,,420
CCOC(=O)CCNC1(c2ccccc2Cl)CCCCC1=O.Cl (racemic),,,55,,48,
CC(C)OC(=O)CCNC1(c2ccccc2Cl)CCCCC1=O.Cl (racemic),,83,37,,33,
CNC1(c2ccccc2Cl)CCCCC1=O (racemic) [KETAMINE],900,480,21,60,17,51
